Measurements as given in ChEMBL document CHEMBL4308883, “Development of hydroxamate-based histone deacetylase inhibitors containing 1,2,4-oxadiazole moiety core with antitumor activities” (Bioorg Med Chem Lett, 2019).

Experiments:
[1] = biological target: T1, Histone deacetylase 1 (Homo sapiens, UniProt Q13547); assay: Inhibition of HDAC1 (unknown origin) using Boc-Lys (Ac)-AMC as substrate measured after 60 mins by […]
[2] = tested on: HCCLM3; assay: Antiproliferative activity against human HCCLM3 cells after 48 hrs by MTT assay; format: functional, cell-based; conditions: HCCLM3, 48 h
[3] = tested on: HepG2; assay: Antiproliferative activity against human HepG2 cells after 48 hrs by MTT assay; format: functional, cell-based; conditions: HepG2, 48 h
[4] = tested on: HepG2; assay: Potency index, ratio of SAHA IC50 to test compound IC50 for antiproliferative activity against human HepG2 cells; format: functional
[5] = biological target: T1, Histone deacetylase 1; assay: Potency index, ratio of SAHA IC50 to test compound IC50 for HDAC1 (unknown origin)
[6] = biological target: T1, Histone deacetylase 1; assay: Inhibition of HDAC1 in human HepG2 cells assessed as increase in acetylated histone H3 levels by Western blot analysis; format: cell-based
Method in brief: (§1)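 HepG2 cells were treated at three concentrations (1.25, 2.5 and 5.0), with SAHA as the reference. Acetylated histone H3 and H4 were detected by immunoblotting. Ac-H3 and Ac-H4 band intensities were quantified by densitometric scanning and normalised to β-actin, n = 3.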

[7] = biological target: T1, Histone deacetylase 1; assay: Inhibition of HDAC1 in human HepG2 cells assessed as increase in acetylated histone H4 levels by Western blot analysis; format: cell-based; method in brief: as §1
[8] = tested on: HepG2; assay: Induction of apoptosis in human HepG2 cells after 48 hrs by annexin V-FITC/propidium iodide staining based assay; format: functional, cell-based
[9] = tested on: HepG2; assay: Induction of apoptosis in human HepG2 cells assessed as early apoptotic cells at 1.25 uM after 48 hrs by annexin V-FITC/propidium iodide staining based assay (reference value: 3.2 %); format: functional
[10] = tested on: HepG2; assay: Induction of apoptosis in human HepG2 cells assessed as late apoptotic cells at 1.25 uM after 48 hrs by annexin V-FITC/propidium iodide staining based assay (reference value: 1.8 %); format: functional
[11] = tested on: HepG2; assay: Induction of apoptosis in human HepG2 cells assessed as early apoptotic cells at 2.5 uM after 48 hrs by annexin V-FITC/propidium iodide staining based assay (reference value: 3.2 %); format: functional
[12] = tested on: HepG2; assay: Induction of apoptosis in human HepG2 cells assessed as late apoptotic cells at 2.5 uM after 48 hrs by annexin V-FITC/propidium iodide staining based assay (reference value: 1.8 %); format: functional
[13] = tested on: HepG2; assay: Induction of apoptosis in human HepG2 cells assessed as early apoptotic cells at 5 uM after 48 hrs by annexin V-FITC/propidium iodide staining based assay (reference value: 3.2 %); format: functional
[14] = tested on: HepG2; assay: Induction of apoptosis in human HepG2 cells assessed as late apoptotic cells at 5 uM after 48 hrs by annexin V-FITC/propidium iodide staining based assay (reference value: 1.8 %); format: functional

T1 sequence (Q13547 whole entry): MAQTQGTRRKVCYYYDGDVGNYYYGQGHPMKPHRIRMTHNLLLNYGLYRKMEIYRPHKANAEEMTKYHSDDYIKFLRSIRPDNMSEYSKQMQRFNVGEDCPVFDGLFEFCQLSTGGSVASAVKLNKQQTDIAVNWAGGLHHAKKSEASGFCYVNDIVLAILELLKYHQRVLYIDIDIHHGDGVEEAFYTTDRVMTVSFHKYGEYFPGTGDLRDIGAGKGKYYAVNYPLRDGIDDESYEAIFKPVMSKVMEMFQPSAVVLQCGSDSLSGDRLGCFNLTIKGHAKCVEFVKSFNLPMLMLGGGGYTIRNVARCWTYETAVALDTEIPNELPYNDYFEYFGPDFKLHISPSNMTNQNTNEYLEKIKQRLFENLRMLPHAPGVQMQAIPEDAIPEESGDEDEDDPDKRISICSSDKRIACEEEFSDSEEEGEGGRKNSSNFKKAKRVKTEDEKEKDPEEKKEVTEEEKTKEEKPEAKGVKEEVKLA

Row | IC50 [1] | IC50 [2] | IC50 [3] | Ratio IC50 [5] | inhibition [6] | inhibition [7] | Structure (SMILES) | Ratio IC50 [4] | Activity [8] | Activity [9] | Activity [10] | Activity [11] | Activity [12] | Activity [13] | Activity [14]
1 | 12.1 nM | 6.83 µM | 1680 nM |  |  |  | COc1ccc(N(Cc2noc(-c3cccc(C)c3)n2)C(=O)CCCCCC(=O)NO)cc1 | 2 - 4 |  |  |  |  |  |  | 
2 | 8.2 nM | 5.19 µM | 1070 nM | 2 | Dose-dependent effect | Dose-dependent effect | COc1ccc(N(Cc2noc(-c3ccccc3)n2)C(=O)CCCCCC(=O)NO)cc1 | 2 - 4 | Dose-dependent effect | 40.7% | 10.1% | 42.7% | 11.3% | 50.2% | 11.5%
3 |  |  |  |  |  |  | O=C(CCCCCCC(=O)Nc1ccccc1)NO [VORINOSTAT] |  |  | 29.7% | 9.3% | 33.5% | 10.7% | 40.4% | 10.7%
4 | 10.5 nM | 6.56 µM | 1030 nM |  | Dose-dependent effect | Dose-dependent effect | COc1ccc(N(Cc2noc(-c3cccc(F)c3)n2)C(=O)CCCCCC(=O)NO)cc1 | 2 - 4 | Dose-dependent effect | 44.6% | 11.1% | 44% | 14% | 50.8% | 10%
